Reference: ChEMBL document CHEMBL1122557, “Antiallergic agents. 3. N-(1H-tetrazol-5-yl)-2-pyridinecarboxamides” (1984)
Active and inactive are the calls of the source. The rule behind the calls is not given here.

Legend:
Rattus norvegicus [1] = test: Inhibition of passive cutaneous anaphylaxis following 10 mg/kg p.o. administration.; type: functional; settings: route oral
Method in brief: (§1)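 Rat passive cutaneous anaphylaxis model, with test agents given by the oral route.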

Rattus norvegicus [2] = test: Inhibition of passive cutaneous anaphylaxis following 3 mg/kg p.o. administration.; type: functional; settings: route oral; method in brief: as §1
Rattus norvegicus [3] = test: Inhibition of passive cutaneous anaphylaxis following 3 mg/kg p.o. (5 min pretreatment) administration.; type: functional; settings: route oral; method in brief: as §1
Rattus norvegicus [4] = test: Inhibition of passive cutaneous anaphylaxis following 1 mg/kg p.o. administration.; type: functional; settings: route oral; method in brief: as §1
Rattus norvegicus [5] = test: Inhibition of passive cutaneous anaphylaxis following 30 mg/kg p.o. administration.; type: functional; settings: route oral; method in brief: as §1
Rattus norvegicus [6] = test: Inhibition of passive cutaneous anaphylaxis following 10 mg/kg p.o. administration; Inactive.; type: functional, organism-based; design: dose 10 mg/kg; settings: at 10 mg/kg; method in brief: as §1

Row | SMILES | inhibition in vivo at 10 mg/kg (Rattus norvegicus [1]) | inhibition in vivo at 3 mg/kg (Rattus norvegicus [2]) | also measured
1 | Cc1ccc(C(=O)Nc2nn[nH]n2)nc1 | 42% | – | –
2 | Cc1cc(C)nc(C(=O)Nc2nn[nH]n2)c1 | – | 44% | inhibition in vivo at 3 mg/kg (Rattus norvegicus [3]): 37%
3 | O=C(Nc1nn[nH]n1)c1ncccc1Cl | 22% | – | –
4 | CCCCOc1cccc(C(=O)Nc2nn[nH]n2)n1 | 8% | 18% | –
5 | CNc1ccc(-c2cc(C)cc(C(=O)Nc3nn[nH]n3)n2)cc1 | – | 89% | –
6 | CCCCc1ccnc(C(=O)Nc2nn[nH]n2)c1 | 54% | 33% | –
7 | Cc1ccc(C)c(C(=O)Nc2nn[nH]n2)n1 | – | 65% | inhibition in vivo at 3 mg/kg (Rattus norvegicus [3]): 72%; inhibition in vivo at 1 mg/kg (Rattus norvegicus [4]): 37%
8 | Cc1ccc(C(=O)Nc2nn[nH]n2)nc1C | 42% | – | –
9 | O=C(Nc1nn[nH]n1)c1cccnc1 | 3% | 4% | inhibition in vivo at 30 mg/kg (Rattus norvegicus [5]): 18%
10 | O=C(Nc1nn[nH]n1)c1ccncc1 | – | – | inhibition in vivo at 30 mg/kg (Rattus norvegicus [5]): 57%
11 | O=C(Nc1nn[nH]n1)c1cccc(CCc2ccccc2)n1 | 45% | – | –
12 | CSc1ccc(C(=O)Nc2nn[nH]n2)nc1 | 29% | – | –
13 | O=C(Nc1nn[nH]n1)c1cc(Br)ccn1 | 100% | 34% | inhibition in vivo at 1 mg/kg (Rattus norvegicus [4]): 9%
14 | O=C(O)C(=O)Nc1cccc(/C=C/c2ccccc2)n1 | – | – | inhibition (Rattus norvegicus [6]): inactive
15 | O=C(Nc1nn[nH]n1)c1ccccn1 | 35% | 29% | inhibition in vivo at 1 mg/kg (Rattus norvegicus [4]): 0%; inhibition in vivo at 30 mg/kg (Rattus norvegicus [5]): 100%
16 | Cc1cccnc1C(=O)Nc1nn[nH]n1 | 69% | – | –
17 | Cc1cc(Cl)cc(C(=O)Nc2nn[nH]n2)n1 | 100% | – | inhibition in vivo at 3 mg/kg (Rattus norvegicus [3]): 85%; inhibition in vivo at 1 mg/kg (Rattus norvegicus [4]): 66%
18 | CCCc1cccc(C(=O)Nc2nn[nH]n2)n1 | 38% | – | –
19 | CCOC(=O)C(=O)Nc1cccc(/C=C/c2ccccc2)n1 | – | – | inhibition (Rattus norvegicus [6]): inactive

Row | SMILES | inhibition in vivo at 10 mg/kg (Rattus norvegicus [1]) | inhibition in vivo at 3 mg/kg (Rattus norvegicus [2]) | also measured
20 | O=C(Nc1nn[nH]n1)c1cccc(Oc2ccccc2)n1 | 0% | – | –
21 | O=C(Nc1nn[nH]n1)c1cccc(Cl)n1 | 13% | 18% | –
22 | Cc1ccnc(C(=O)Nc2nn[nH]n2)c1 | – | 42% | inhibition in vivo at 3 mg/kg (Rattus norvegicus [3]): 51%; inhibition in vivo at 1 mg/kg (Rattus norvegicus [4]): 28%
23 | Cc1cc([N+](=O)[O-])cc(C(=O)Nc2nn[nH]n2)n1 | 6% | – | –
24 | C(=C\c1cccc(-c2nn[nH]n2)n1)/c1ccccc1 | – | – | inhibition (Rattus norvegicus [6]): inactive
25 | COc1cccc(C(=O)Nc2nn[nH]n2)n1 | 58% | 36% | –
26 | CCc1ccnc(C(=O)Nc2nn[nH]n2)c1 | – | 29% | inhibition in vivo at 3 mg/kg (Rattus norvegicus [3]): 54%; inhibition in vivo at 1 mg/kg (Rattus norvegicus [4]): 32%
27 | CC(C)c1ccnc(C(=O)Nc2nn[nH]n2)c1 | – | 34% | inhibition in vivo at 1 mg/kg (Rattus norvegicus [4]): 36%
28 | COc1cccnc1C(=O)Nc1nn[nH]n1 | 0% | – | –
29 | O=C(Nc1nn[nH]n1)c1cccc(/C=C/c2ccccc2)n1 | – | 73% | inhibition in vivo at 3 mg/kg (Rattus norvegicus [3]): 75%; inhibition in vivo at 1 mg/kg (Rattus norvegicus [4]): 53%
30 | O=C(Nc1nn[nH]n1)c1cc([N+](=O)[O-])ccn1 | 38% | – | –
31 | COc1ccnc(C(=O)Nc2nn[nH]n2)c1 | 88% | – | –
32 | COc1cc(C)nc(C(=O)Nc2nn[nH]n2)c1 | 20% | – | –
33 | O=C(Nc1nn[nH]n1)c1cc(Cl)ccn1 | 100% | 72% | inhibition in vivo at 3 mg/kg (Rattus norvegicus [3]): 71%; inhibition in vivo at 1 mg/kg (Rattus norvegicus [4]): 38%
34 | O=C(Nc1nn[nH]n1)c1cccc(Br)n1 | 48% | 38% | –
35 | CCCCc1cccc(C(=O)Nc2nn[nH]n2)n1 | 18% | – | –
36 | Cc1cccc(C(=O)Nc2nn[nH]n2)n1 | – | 46% | inhibition in vivo at 3 mg/kg (Rattus norvegicus [3]): 73%; inhibition in vivo at 1 mg/kg (Rattus norvegicus [4]): 40%
37 | O=C(O)c1cccc(/C=C/c2ccccc2)n1 | – | – | inhibition (Rattus norvegicus [6]): inactive
